Experimental data reported in ChEMBL document CHEMBL4130442, “Design, synthesis and structure-activity relationship studies of a focused library of pyrimidine moiety with anti-proliferative and anti-metastasis activities in triple negative breast cancer” (Eur J Med Chem, 2017).

These molecules were tested on MDA-MB-231 (assay: Antiproliferative activity against human MDA-MB-231 cells incubated for 48 hrs by MTT assay). Conditions: MDA-MB-231, 48 h.
Assay type: functional, cell-based
In short: (§1)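 MDA-MB-231 cells grown in DMEM with 10% FBS under 5% CO2 were seeded at 5×10^4 cells/ml. After 24 h, a concentration series was added for 24, 48 or 72 h and viability was read by MTT. IC50 is mean ± SD of triplicates.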

Molecule `C#Cc1cccc(Nc2ncnc3cc(OCCOC)c(OCCOC)cc23)c1` [ERLOTINIB] has an IC50 of 33.5 µM.

The molecules below were run on MDA-MB-231 (assay: Antiproliferative activity against human MDA-MB-231 cells incubated for 72 hrs by MTT assay). Conditions: MDA-MB-231, 72 h.
Assay type: functional, cell-based
In short: as §1

With `C#Cc1cccc(Nc2ncnc3cc(OCCOC)c(OCCOC)cc23)c1` [ERLOTINIB] the IC50 was 30.1 µM.

These molecules were tested on MDA-MB-231 (assay: Antiproliferative activity against human MDA-MB-231 cells incubated for 24 hrs by MTT assay). Conditions: MDA-MB-231, 24 h.
Assay type: functional, cell-based
In short: as §1

Compared with `COc1ccc(S(=O)(=O)N2CCN(c3nccc(Oc4cc(Cl)cc(Cl)c4)n3)CC2)cc1`, `O=S(=O)(c1ccc(F)cc1)N1CCN(c2nccc(Oc3cc(Cl)cc(Cl)c3)n2)CC1` is higher in IC50: 46.8 µM for the first, greater than 50 µM for the second. The first is the more potent here.

Compared with `O=C(c1ccc2c(c1)OCO2)N1CCN(c2nccc(Oc3cc(Cl)cc(Cl)c3)n2)CC1`, `O=C(c1cccc(Cl)c1)N1CCN(c2nccc(Oc3cc(Cl)cc(Cl)c3)n2)CC1` is lower in IC50: greater than 50 µM for the first, 37.8 µM for the second.

Compared with `O=C(Nc1ccc2ccccc2c1)N1CCN(c2nccc(Oc3cc(Cl)cc(Cl)c3)n2)CC1`, `COc1ccc(NC(=O)N2CCN(c3nccc(Oc4cc(Cl)cc(Cl)c4)n3)CC2)cc1` is 2.9-fold lower in IC50: 46.8 µM for the first, 16.4 µM for the second. The second is the more potent here.

Compared with `CN1CCN(CC(=O)N2CCN(c3nccc(Oc4cc(Cl)cc(Cl)c4)n3)CC2)CC1`, `O=C(CN1CCOCC1)N1CCN(c2nccc(Oc3cc(Cl)cc(Cl)c3)n2)CC1` is 1.5-fold higher in IC50: 24.7 µM for the first, 37.6 µM for the second. The first is the more potent here.

Compared with `CC(C)(C)c1ccc(S(=O)(=O)N2CCN(c3nccc(Oc4cc(Cl)cc(Cl)c4)n3)CC2)cc1`, `N#Cc1ccc(S(=O)(=O)N2CCN(c3nccc(Oc4cc(Cl)cc(Cl)c4)n3)CC2)cc1` is lower in IC50: greater than 50 µM for the first, 24.8 µM for the second. The second is the more potent here.

`O=C(Nc1ccccc1Cl)N1CCN(c2nccc(Oc3cc(Cl)cc(Cl)c3)n2)CC1` and `O=C(Nc1cccc(Cl)c1)N1CCN(c2nccc(Oc3cc(Cl)cc(Cl)c3)n2)CC1` are within 1.5-fold of each other in IC50: 11 µM for the first, 7.9 µM for the second.

Going from `COc1cccc(Nc2cc(N3CCN(C(=O)c4ccc(Cl)cc4Cl)CC3)ncn2)c1` to `COc1cccc(Nc2ccnc(N3CCN(C(=O)c4ccc(Cl)cc4Cl)CC3)n2)c1`, the IC50 rises from 7.23 µM to 11.3 µM (1.6-fold).

First: Cc1cnc(C(=O)N2CCN(c3nccc(Oc4cc(Cl)cc(Cl)c4)n3)CC2)cn1
Second: O=C(c1cc(Cl)ccn1)N1CCN(c2nccc(Oc3cc(Cl)cc(Cl)c3)n2)CC1
The IC50 of the first is 2.1-fold higher: 34.8 µM for the first, 16.7 µM for the second. The second is the more potent here.

Compared with `O=C(Nc1cc(C(F)(F)F)cc(C(F)(F)F)c1)N1CCN(c2nccc(Oc3cc(Cl)cc(Cl)c3)n2)CC1`, `CC(C)(C(=O)N1CCN(c2nccc(Oc3cc(Cl)cc(Cl)c3)n2)CC1)c1cc(C(F)(F)F)cc(C(F)(F)F)c1` is higher in IC50: 6.74 µM for the first, greater than 50 µM for the second. The first is the more potent here.

Compared with `O=C(c1ccc(Cl)cc1Cl)N1CCN(c2nccc(NCc3ccccc3)n2)CC1`, `O=C(Nc1ccccc1Cl)N1CCN(c2nccc(NCc3ccccc3)n2)CC1` is 6.2-fold lower in IC50: 9.79 µM for the first, 1.59 µM for the second. The second is the more potent here.

Compared with `O=C(c1ccc2ncccc2c1)N1CCN(c2nccc(Oc3cc(Cl)cc(Cl)c3)n2)CC1`, `O=C(c1cccc(O)c1)N1CCN(c2nccc(Oc3cc(Cl)cc(Cl)c3)n2)CC1` is lower in IC50: greater than 50 µM for the first, 18.4 µM for the second.

First: O=C(c1ccc[nH]1)N1CCN(c2nccc(Oc3cc(Cl)cc(Cl)c3)n2)CC1
Second: O=C(c1ccccc1F)N1CCN(c2nccc(Oc3cc(Cl)cc(Cl)c3)n2)CC1
The IC50 of the first is lower: 35.2 µM for the first, greater than 50 µM for the second. The first is the more potent here.

Compared with `O=S(=O)(c1ccccc1)N1CCN(c2nccc(Oc3cc(Cl)cc(Cl)c3)n2)CC1`, `O=S(=O)(c1cccnc1)N1CCN(c2nccc(Oc3cc(Cl)cc(Cl)c3)n2)CC1` is lower in IC50: greater than 50 µM for the first, 24.8 µM for the second. The second is the more potent here.

Compared with `O=C(Nc1ccc(C(F)(F)F)cc1)N1CCN(c2nccc(NCc3ccccc3)n2)CC1`, `COc1cccc(Nc2ccnc(N3CCN(C(=O)Nc4ccc(C(F)(F)F)cc4)CC3)n2)c1` is 2-fold lower in IC50: 2.45 µM for the first, 1.24 µM for the second.

`O=C(c1ccc(C(F)(F)F)cc1)N1CCN(c2nccc(Oc3cc(Cl)cc(Cl)c3)n2)CC1` and `O=C(c1cccc(C(F)(F)F)c1)N1CCN(c2nccc(Oc3cc(Cl)cc(Cl)c3)n2)CC1` are within 1.5-fold of each other in IC50: 12.5 µM for the first, 17.9 µM for the second.

Going from `O=C(c1ccc(Cl)cc1Cl)N1CCN(c2nccc(Oc3cc(Cl)cc(Cl)c3)n2)CC1` to `Cc1cccc(C(=O)N2CCN(c3nccc(Oc4cc(Cl)cc(Cl)c4)n3)CC2)c1`, the IC50 rises from 11.8 µM to greater than 50 µM.

`O=C1CC[C@@H](C(=O)N2CCN(c3nccc(Oc4cc(Cl)cc(Cl)c4)n3)CC2)N1` and `O=C([C@H]1Cc2ccccc2N1)N1CCN(c2nccc(Oc3cc(Cl)cc(Cl)c3)n2)CC1` cannot be ordered by IC50: greater than 50 µM for the first, greater than 50 µM for the second.

First: O=C(Nc1ccc(C(F)(F)F)cc1)N1CCN(c2nccc(Oc3cc(Cl)cc(Cl)c3)n2)CC1
Second: Cc1ccc(NC(=O)N2CCN(c3nccc(Oc4cc(Cl)cc(Cl)c4)n3)CC2)cc1
The IC50 of the first is 7.5-fold lower: 1.54 µM for the first, 11.6 µM for the second.

Going from `C#Cc1cccc(Nc2ncnc3cc(OCCOC)c(OCCOC)cc23)c1` [ERLOTINIB] to `COc1cccc(Nc2cc(N3CCN(C(=O)Nc4ccccc4Cl)CC3)ncn2)c1`, the IC50 falls from 55.5 µM to 2.8 µM (20-fold). The second is the more potent here.

Compared with `COc1cccc(Nc2ccnc(N3CCN(C(=O)Nc4ccccc4Cl)CC3)n2)c1`, `CC(=O)Nc1ccc(C(=O)N2CCN(c3nccc(Oc4cc(Cl)cc(Cl)c4)n3)CC2)cc1` is higher in IC50: 5.26 µM for the first, greater than 50 µM for the second.

With `COc1ccccc1S(=O)(=O)N1CCN(c2nccc(Oc3cc(Cl)cc(Cl)c3)n2)CC1` the IC50 was 16.8 µM.
